Laboratory results from ChEMBL document CHEMBL1129451, “Novel potent sigma 1 ligands: N-[omega-(tetralin-1-yl)alkyl]piperidine derivatives” (J Med Chem, 1996).

Tests used:
[1] = target: T1, 5-hydroxytryptamine receptor 1A (Rattus norvegicus, UniProt P19327); assay: Binding affinity was tested on 5-hydroxytryptamine 1A receptor using radioligand [3H]5-HT binding assay.
T1 sequence (P19327 whole entry): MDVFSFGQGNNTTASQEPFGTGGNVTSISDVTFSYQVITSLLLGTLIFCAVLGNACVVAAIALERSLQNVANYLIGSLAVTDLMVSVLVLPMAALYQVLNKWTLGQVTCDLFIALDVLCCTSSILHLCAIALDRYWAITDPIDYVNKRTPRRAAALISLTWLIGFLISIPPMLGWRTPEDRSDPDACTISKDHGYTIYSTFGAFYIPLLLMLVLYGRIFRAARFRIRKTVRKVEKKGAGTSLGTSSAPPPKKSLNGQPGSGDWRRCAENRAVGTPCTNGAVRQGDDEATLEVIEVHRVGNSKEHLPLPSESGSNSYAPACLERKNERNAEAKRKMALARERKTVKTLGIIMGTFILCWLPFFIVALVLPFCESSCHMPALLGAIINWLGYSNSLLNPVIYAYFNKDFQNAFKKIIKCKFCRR
Outline: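 Six to nine drug concentrations, triplicate samples, two to three independent experiments. IC50 converted to Ki by Cheng–Prusoff, with Kd and Bmax from saturation experiments.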

[2] = target: T2, D(2) dopamine receptor (Rattus norvegicus, UniProt P61169); assay: (§1) Binding affinity of compound towards Dopamine receptor D2 was determined in rat striatal homogenate using [3H]- spiperone as radioligand
Outline: (§2)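 Rat striatal membranes labelled with [3H]spiroperidol; (+)-butaclamol defined specific binding. […] Ki by Cheng–Prusoff using Bmax and Kd from saturation experiments. Tested as hydrogen oxalate salts (some hydrochlorides); oxalate interference excluded at highest concentration.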

[3] = target: Glutamate NMDA receptor; assay: Binding affinity was tested on Phencyclidine binding assay.; format: protein-complex assay
Outline: (§3)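 [3H]phencyclidine binding to rat hippocampus membranes, with (+)-N-allylnormetazocine (SKF 10,047) defining specific binding. […] Ki via Cheng–Prusoff with Bmax and Kd taken from saturation experiments.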

[4] = target: Sigma-1 receptor (Rattus norvegicus); assay: Binding affinity was tested on Sigma-1 receptor using radioligand [3H](+)-pentazocine binding assay.
[5] = target: T2, D(2) dopamine receptor; assay: (§4) Binding affinity was tested on Dopamine receptor D2 using radioligand [3H]spiroperidol
Outline: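 Ki by Cheng–Prusoff using Bmax and Kd from saturation experiments. Tested as hydrogen oxalate salts (some hydrochlorides); oxalate interference excluded at highest concentration.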

[6] = target: Serotonin 2 (5-HT2) receptor (Rattus norvegicus, UniProt P30994+P08909+P14842); assay: Percentage specific displacement of radioligand [3H]-ketanserin from 5-hydroxytryptamine 2 receptor; format: protein assay
[7] = target: Serotonin 2 (5-HT2) receptor (Rattus norvegicus) (UniProt P30994+P08909+P14842); assay: Percentage specific displacement of radioligand [3H]ketanserin from 5-hydroxytryptamine 2 receptor; format: protein assay; parameters: concentration or dose not given beside the values
[8] = target: D(2) dopamine receptor (Rattus norvegicus) (UniProt P61169); assay: as §4; parameters: concentration or dose not given beside the values; outline: as §2
[9] = target: T3, Glutamate NMDA receptor (Rattus norvegicus) (UniProt P35439+Q00959+Q00960+Q00961+Q62645+Q8VHN2+Q9R1M7); assay: Binding affinity of compound was tested on Phencyclidine binding assay.; format: protein-complex assay; outline: as §3
[10] = target: D(2) dopamine receptor (Rattus norvegicus) (UniProt P61169); assay: as §1; outline: as §2
[11] = target: T3, Glutamate NMDA receptor (Rattus norvegicus); assay: Percentage specific displacement of radioligand [3H]phencyclidine from Phencyclidine receptor; format: protein-complex assay
Outline: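 Rat hippocampus membranes, [3H]phencyclidine radioligand; (+)-N-allylnormetazocine (SKF 10,047) defined specific binding. Percent specific displacement run in triplicate at a single stated compound concentration.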

[12] = Binding affinity of compound was tested on Phencyclidine binding assay.

Chain of D(2) dopamine receptor (Rattus norvegicus) (P61169 whole entry): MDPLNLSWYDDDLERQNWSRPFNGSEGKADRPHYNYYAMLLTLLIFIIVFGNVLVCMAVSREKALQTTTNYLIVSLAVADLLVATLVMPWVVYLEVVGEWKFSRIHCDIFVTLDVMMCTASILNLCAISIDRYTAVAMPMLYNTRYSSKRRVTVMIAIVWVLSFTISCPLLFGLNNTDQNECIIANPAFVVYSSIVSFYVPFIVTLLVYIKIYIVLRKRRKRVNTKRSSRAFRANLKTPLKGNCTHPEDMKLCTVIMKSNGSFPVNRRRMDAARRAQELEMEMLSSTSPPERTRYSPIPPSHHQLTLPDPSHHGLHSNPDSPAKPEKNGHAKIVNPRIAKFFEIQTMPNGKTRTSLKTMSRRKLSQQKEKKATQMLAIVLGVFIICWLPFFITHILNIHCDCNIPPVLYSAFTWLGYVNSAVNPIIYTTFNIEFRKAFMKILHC
T2 sequence (P61169 whole entry): as above
Chain of Serotonin 2 (5-HT2) receptor (Rattus norvegicus) (P08909 whole entry, looked up): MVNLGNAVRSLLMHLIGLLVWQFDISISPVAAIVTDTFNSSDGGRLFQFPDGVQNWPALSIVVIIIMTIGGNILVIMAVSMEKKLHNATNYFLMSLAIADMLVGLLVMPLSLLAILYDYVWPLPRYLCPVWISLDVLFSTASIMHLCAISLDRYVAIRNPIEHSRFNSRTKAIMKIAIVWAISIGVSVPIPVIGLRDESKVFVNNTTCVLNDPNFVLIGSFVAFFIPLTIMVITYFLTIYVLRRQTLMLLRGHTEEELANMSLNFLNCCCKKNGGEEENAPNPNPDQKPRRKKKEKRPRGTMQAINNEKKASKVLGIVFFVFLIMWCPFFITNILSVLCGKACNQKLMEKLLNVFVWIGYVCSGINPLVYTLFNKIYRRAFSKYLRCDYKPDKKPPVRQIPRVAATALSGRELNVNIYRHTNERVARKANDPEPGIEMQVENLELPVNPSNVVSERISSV
Chain of Serotonin 2 (5-HT2) receptor (Rattus norvegicus) (P14842 whole entry, looked up): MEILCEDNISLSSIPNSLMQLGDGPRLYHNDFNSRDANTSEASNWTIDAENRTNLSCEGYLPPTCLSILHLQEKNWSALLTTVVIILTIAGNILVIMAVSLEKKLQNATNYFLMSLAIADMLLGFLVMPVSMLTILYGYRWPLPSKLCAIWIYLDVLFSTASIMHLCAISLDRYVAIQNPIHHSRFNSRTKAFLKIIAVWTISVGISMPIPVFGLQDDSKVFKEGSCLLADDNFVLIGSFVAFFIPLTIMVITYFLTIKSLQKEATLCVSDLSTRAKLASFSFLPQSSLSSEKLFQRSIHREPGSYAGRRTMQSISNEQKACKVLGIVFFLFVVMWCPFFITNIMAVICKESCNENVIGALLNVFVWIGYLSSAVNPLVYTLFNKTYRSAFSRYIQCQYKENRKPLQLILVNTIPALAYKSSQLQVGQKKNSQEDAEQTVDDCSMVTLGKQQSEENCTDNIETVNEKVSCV
Chain of Serotonin 2 (5-HT2) receptor (Rattus norvegicus) (P30994 whole entry, looked up): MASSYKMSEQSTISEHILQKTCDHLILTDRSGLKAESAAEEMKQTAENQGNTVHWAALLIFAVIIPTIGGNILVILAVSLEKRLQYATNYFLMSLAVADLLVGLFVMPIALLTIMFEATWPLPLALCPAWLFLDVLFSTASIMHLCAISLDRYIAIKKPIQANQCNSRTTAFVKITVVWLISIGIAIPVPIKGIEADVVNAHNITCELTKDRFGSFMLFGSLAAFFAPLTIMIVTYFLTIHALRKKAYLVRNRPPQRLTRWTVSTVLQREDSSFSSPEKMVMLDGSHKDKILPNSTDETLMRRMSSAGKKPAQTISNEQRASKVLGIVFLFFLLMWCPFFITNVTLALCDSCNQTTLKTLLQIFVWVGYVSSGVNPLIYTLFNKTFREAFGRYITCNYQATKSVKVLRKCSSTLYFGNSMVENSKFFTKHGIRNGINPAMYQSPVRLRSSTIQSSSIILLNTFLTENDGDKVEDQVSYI

SMILES	Ki [1]	Ki [3]	Ki [4]	Displacement [7]	Displacement [8]	other results
COc1cccc2c1CCCC2CCCN1CCC(Cc2ccccc2)CC1 (configuration not stated)	< 0.14 nM	> 92600 nM				Ki [2]: 1300 nM
c1ccc2c(c1)CCN(CCCCC1CCCc3ccccc31)C2 (configuration not stated)		> 92600 nM	3.7 nM			
CC1(C)CCCN(CCCCC2CCCc3ccccc32)C1 (configuration not stated)	> 1430 nM	> 92600 nM	0.8 nM			Ki [5]: > 10000 nM
COc1cccc2c1CCCC2CCCN1CCCCC1 (configuration not stated)	> 1430 nM	3240 nM				Ki [6]: > 5520 nM; Ki [5]: > 1850 nM
C1=C(CCCCN2CCCCC2)c2ccccc2CC1	> 1430 nM		3.9 nM	12%	0%	Displacement [9]: 92%
c1ccc2c(c1)CCCC2CCCCN1CCCCC1 (configuration not stated)	> 1430 nM	5560 nM	4.7 nM	64%	27%	
c1ccc2c(c1)CCCC2CCCN1CCCCC1 (configuration not stated)	> 1430 nM			21%		Displacement [10]: 0%; Displacement [11]: 95%
c1ccc(CC2CCN(CCCCC3CCCc4ccccc43)CC2)cc1 (configuration not stated)	285 nM	> 92600 nM	30 nM			
COc1cccc2c1CCCC2CCCN1CCCC(C)(C)C1 (configuration not stated)	898 nM	34.2 nM				Ki [5]: > 10000 nM
CCCN(CCC)CCCC1CCCc2ccccc21 (configuration not stated)	400 nM	48100 nM	6.7 nM	51%	0%	
CC1(C)CCCN(CCCC2CCCc3cscc32)C1 (configuration not stated)	> 1430 nM	9.4 nM				
CCCN(CCC)CCCCC1=CCCc2ccccc21	357 nM	2600 nM	3.9 nM	60%	40%	
c1cc2c(s1)CCCC2CCCN1CCCCC1 (configuration not stated)		> 92600 nM				
C=CCN1CCC2c3cc(O)ccc3CC1C2C (configuration not stated)						Ki [12]: 370 nM
COc1ccc2c(c1)C(CCCN1CCCCC1)CCC2 (configuration not stated)	> 1430 nM		63.2 nM			Ki [6]: > 5520 nM; Ki [5]: > 1850 nM; Displacement [11]: 88%
CCCN(CCC)CCCCC1CCCc2ccccc21 (configuration not stated)	200 nM	9910 nM	4.7 nM	66%	31%	
